Sampled rows, rich in hits. Any-hit rate of the full collection: about 2.8%.
Bim-Mcl-1: inhibitors of Bim peptide binding to Mcl-1, primary screen, biochemical, bead-based flow cytometry, multiplex. inhibition, % at 10 µM. AID 1009, 2008. Bim peptide-Mcl-1 binding. hit rate 0.1% among 190,000; in the data active means inhibition above about 40%
Target sequence (Q07820 whole entry, looked up): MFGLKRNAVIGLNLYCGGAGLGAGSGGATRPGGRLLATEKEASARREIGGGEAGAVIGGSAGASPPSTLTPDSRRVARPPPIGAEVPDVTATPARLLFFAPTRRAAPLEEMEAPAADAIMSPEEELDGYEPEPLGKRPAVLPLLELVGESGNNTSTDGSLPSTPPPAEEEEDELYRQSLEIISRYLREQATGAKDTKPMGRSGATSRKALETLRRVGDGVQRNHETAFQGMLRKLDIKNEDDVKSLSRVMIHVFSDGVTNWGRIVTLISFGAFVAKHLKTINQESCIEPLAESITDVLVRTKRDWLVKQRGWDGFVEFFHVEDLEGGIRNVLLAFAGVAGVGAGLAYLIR
Calpain2 inh: inhibitors of pig calpain II, primary screen, biochemical, fluorogenic peptide substrate, 1536-well; purified calpain II, 30 min; inhibition, % at 16 µM; hit rate 0.37% among 220,000; AID 1236, 2008;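 active means inhibition above about 50%, limit read from the data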
Biofilm kill mix: clotrimazole potentiators killing C. albicans biofilm, primary screen, 4-compound mixtures. C. albicans biofilm persisters + clotrimazole, fluorescence viability; primary screen in compound mixtures of four per well. inhibition, % at 7.6 µM. hit rate 0.02% among 120,000. AID 1242, 2008;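 active means inhibition above 30.3% in the primary screen of four-compound pools, then above 30% when the compound was retested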;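 further: compounds exposed to preformed 24 h biofilms for 48 h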
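Assay system: C. albicans biofilms / Medium: RPMI/MOPS medium, pH 7.0 / Schedule: biofilm formation 24 h, compound exposure 48 h, 37 °C / Measured by: Alamar Blue fluorescence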
Mcl1-Noxa inh: Mcl-1/Noxa binding inhibitors, primary screen, biochemical, TR-FRET, 1536-well; Induced myeloid leukemia cell differentiation protein Mcl-1 (Homo sapiens), Q07820; TR-FRET Mcl-1/Noxa peptide binding, 2 h; inhibition, % at 21.7 µM; hit rate 1.5% among 220,000; AID 1022, 2008;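 active means compounds that cut the protein-peptide binding signal by more than 50% relative to plate controls in a single-dose test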;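 further: His-tagged Mcl-1 with rhodamine Noxa BH3 peptide and terbium anti-His antibody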
Mcl1-Bid inh: Mcl-1/Bid binding inhibitors, primary screen, biochemical, TR-FRET, 1536-well; Induced myeloid leukemia cell differentiation protein Mcl-1 (Homo sapiens), Q07820; TR-FRET Mcl-1/Bid-Dy647 peptide binding; hit rate 0.97% among 220,000; inhibition, % at 21.7 µM;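 active means compounds that cut the binding signal by more than half at the single screening dose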;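 further: His-tagged Mcl-1 with europium anti-His antibody binding Bid BH3 peptide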
Arbovirus inh: antivirals against arbovirus infection, primary screen, cell-based, full library, 10K replicate subset | arbovirus infection cell-based antiviral screen | inhibition, % at 10 µM | hit rate 0.37% among 200,000 | AID 1251, 2008; in the data active means inhibition above about 30%
Each line names hits and unclear results; the compound was inactive in the other large screens; ! = not confirmed by another sample.

Cc1c(Cc2ccccc2)sc(/N=C/c2c(O)ccc3ccccc23)c1C(N)=O	Mcl1-Bid inh 53
Cc1cc(C)cc(-n2nnnc2SCC(=O)Nc2cccc(NC(=O)c3ccco3)c2)c1	none (no result: Biofilm kill mix)
Cc1ccc(-n2nc3ccc(NC(=O)c4ccco4)cc3n2)cc1	Mcl1-Bid inh 66 (no result: Biofilm kill mix)
COc1cccc(-c2nnc3sc(-c4ccccc4)nn23)c1	none
O=C(CCCN1C(=O)/C(=C/c2ccccc2Cl)SC1=S)NNC(=O)c1ccccc1	none
O=C1NC(=S)S/C1=C\c1coc2ccccc2c1=O	none
COc1ccc(CCNC(=O)c2ccc(CNS(=O)(=O)c3ccc(C(C)(C)C)cc3)cc2)cc1OC	Mcl1-Bid inh 97
CCc1cc2c(SCC#N)ncnc2s1	none
O=C(N/N=C/c1cc(Br)c(Br)o1)c1ccc2c(c1)OCCO2	Mcl1-Noxa inh 57.1 (no result: Bim-Mcl-1, Arbovirus inh)
N=C1S/C(=C\c2ccccc2)C(=O)N1c1ccc(F)cc1	none
CN(C)c1ccc(NC(=O)COC(=O)c2cc(Cl)ccc2[N+](=O)[O-])cc1	Mcl1-Noxa inh 54
Clc1ccc(N/N=C/c2ccncc2)cc1Cl	Mcl1-Noxa inh 51
CCn1c(COc2ccc(C)cc2)nnc1SCc1ccc(C#N)cc1	none (no result: Biofilm kill mix)
Cc1cc(NC(=O)c2ccc3c(c2)C(=O)N(CCC(C)C)C3=O)no1	Calpain2 inh 53 (no result: Biofilm kill mix)
COc1ccc(/C=c2\s/c(=C\C(=O)C(C)(C)C)[nH]c2=O)cc1O	Mcl1-Noxa inh 57.6 (no result: Bim-Mcl-1, Arbovirus inh)
CC1CCN(c2ccc(NC(=O)Cc3ccccc3)cc2)CC1	Mcl1-Noxa inh 87
CCOc1ccc(N=C(/C(C(=O)C(=O)N2CCOCC2)=C(/O)c2ccccc2)c2ccccc2)cc1	none (no result: Bim-Mcl-1, Arbovirus inh)
O=C1NN(c2ccc(Cl)c(Cl)c2)C(=O)/C1=C/c1cccc(OC(=O)c2cccs2)c1	Mcl1-Noxa inh 96, Mcl1-Bid inh 90 (no result: Biofilm kill mix)
CC(C)(C=O)C1=CC(=O)c2ccccc2C1=O	Mcl1-Noxa inh 85
CCOC(=O)C1(Cc2cccc(OC)c2)CCN(Cc2ccc(C)s2)CC1	none
Cc1nn(CCCC(=O)Nc2nccs2)c(C)c1[N+](=O)[O-]	none
C/C(=N\NC(=O)C1COc2ccccc2O1)c1ccc(N2CCOCC2)cc1 (stereo not drawn)	none
Cc1cc(Br)cnc1NC(=S)Nc1ccc(F)cc1F	none
O=C(NN=C1CCCC1)C1COc2ccccc2O1 (stereo not drawn)	none
CN1CCN(Cc2cccc(Oc3ccc(Cl)cc3)c2)CC1	Mcl1-Bid inh 67 (no result: Biofilm kill mix)
CC(C)Cn1c(N)c(C(=O)COC(=O)/C=C/c2cccs2)c(=O)n(C)c1=O	Calpain2 inh 53 (no result: Bim-Mcl-1, Arbovirus inh)
O=C(Cc1csc(-c2ccccc2)n1)NCc1cccs1	none
COC(=O)c1ccc2c(c1)NC(=O)C1CCCN21 (stereo not drawn)	Mcl1-Noxa inh 64 (no result: Biofilm kill mix)
Cc1cc(C)cc(Oc2nc(-c3ccccc3)cc(C)c2S(C)(=O)=O)c1	Calpain2 inh 50 (no result: Biofilm kill mix)
CCOc1ccc(NC(=O)Nc2nnc(CC(=O)NCc3ccccc3)s2)cc1	none
COc1ccc2oc(=O)c(/C(C)=N/Nc3nc(-c4cc(C)ccc4C)cs3)cc2c1	none
COc1ccccc1/C=C(/C(=O)OCC(=O)Nc1ccc(N(C)C)cc1)c1ccccc1	Mcl1-Noxa inh 69
Cc1ccc(COc2cccc3c2CCN(Cc2ccc(F)cc2)C3=O)cc1	Mcl1-Bid inh 54
Cc1cc(=O)oc2cc(OCC(=O)N/N=C/c3ccccc3[N+](=O)[O-])ccc12	Mcl1-Bid inh 63
Cn1c(=O)c2c(nc(N/N=C/c3ccc(OC(=O)c4ccco4)cc3)n2Cc2ccccc2Cl)n(C)c1=O	none
COc1cccc(NC(=O)c2cc(-c3ccncc3)nc3c(C)cc(C)cc23)c1	none
NS(=O)(=O)c1ccc(NC(=O)COC(=O)C23CC4CC(CC(C4)C2)C3)cc1	Calpain2 inh 57.9
CC1CCN(Cc2c(O)ccc3c(=O)c(-c4nc5ccccc5s4)c(N)oc23)CC1	Mcl1-Noxa inh 53
Cc1cc(C)c2cc3c(N)c(C(=O)N4CCOCC4)sc3nc2c1	none
CCN(CC)S(=O)(=O)c1ccc(/C=C/C(=O)OCC(=O)Nc2ccc(S(N)(=O)=O)cc2)cc1	none
O=C(NCCc1ccccc1)N1CCCC(CNS(=O)(=O)Cc2ccccc2)C1 (stereo not drawn)	Mcl1-Noxa inh 54
COc1ccc(C(=O)Nc2ccccc2C(=O)O)cc1Cl	Arbovirus inh 56.1
CCCCCc1nc2c(=O)[nH]c3ccccc3c2o1	Mcl1-Noxa inh 77 (no result: Biofilm kill mix)
CCC(C)NC(=O)c1cccc(C)c1 (stereo not drawn)	none (no result: Bim-Mcl-1, Arbovirus inh)
Cc1nn(Cc2ccccc2)c(C)c1NC(=O)CSc1nc(-c2ccccc2)nc2c1cnn2-c1ccccc1	Mcl1-Bid inh 79.7 (no result: Biofilm kill mix)
COc1cc2c(cc1OC)C(c1ccccc1F)OC(=O)C2 (stereo not drawn)	Bim-Mcl-1 96
Cc1ccc(SCc2cc(=O)n3ccsc3n2)c(C)c1	none
N#C/C(=N\Nc1ccc(S(=O)(=O)N2CCc3ccccc32)cc1)C(N)=S	Mcl1-Noxa inh 60
Cc1ccc2nc(NC(=O)CN3C(=O)C4CC=CCC4C3=O)sc2c1 (stereo not drawn)	none
COc1ccc2[nH]c3c(=O)n(CCCCC(=O)NCCN4CCCC4)c(=S)[nH]c3c2c1	none (no result: Biofilm kill mix)
S=c1[nH]nc(-c2cccnc2)n1/N=C/c1ccc(Br)s1	none
NS(=O)(=O)c1cc(C(=O)OCC(=O)Nc2ccc(Cl)cc2[N+](=O)[O-])ccc1Cl	none
CCn1c(C)cc(/C=C2/NC(=O)N(CC(=O)Nc3cccc(C)c3)C2=O)c1C	Mcl1-Noxa inh 54.3, Mcl1-Bid inh 85.4
CCN(CC)C(=O)C(=O)c1cccn1-c1cccc(OC)c1C#N	none
CCCCCCn1c(SCC(=O)Nc2cc(C)on2)nc2ccccc2c1=O	none (no result: Biofilm kill mix, Mcl1-Noxa inh)
COc1ccc(N2CCC(CNC(=O)Nc3ccc(Cl)cc3)C2)cc1 (stereo not drawn)	Mcl1-Noxa inh 76
O=c1c2ccccc2nc(/C=C/c2cccnc2)n1CCc1ccccc1	Mcl1-Bid inh 95 (no result: Bim-Mcl-1, Arbovirus inh)
N=C(N)SCc1nc2ccccc2c(=O)n1-c1ccccc1	Arbovirus inh 30.3!
O=C(COC(=O)c1cc(Cl)ccc1[N+](=O)[O-])Nc1cccc2ccccc12	none
COc1cccc(CC2(CO)CCCN(Cc3c(C)cc(C)cc3-n3cccn3)C2)c1 (stereo not drawn)	none
CN(NC(=O)c1ccccc1F)c1ccc([N+](=O)[O-])cn1	none (no result: Bim-Mcl-1, Arbovirus inh)
COc1ccc(-c2nc(=S)c3c([nH]2)Oc2ccc(C)cc2C3)cc1O	Mcl1-Noxa inh 66
O=C(Nc1cccc(S(=O)(=O)NC2=NCCCCC2)c1)c1cc(-c2ccco2)nc2ccccc12	Mcl1-Noxa inh 97 (no result: Bim-Mcl-1, Arbovirus inh)

Source: PubChem BioAssay (several laboratories)
